Reference: ChEMBL document CHEMBL4152315, “Rational modification of a lead molecule: Improving the antifungal activity of indole - triazole - amino acid conjugates” (Eur J Med Chem, 2018)
≈ marks a conversion by molar mass, not a printed value.

Experiments:
Candida albicans [1] = assay: Antifungal activity against Candida albicans MTCC 3958 assessed as zone of growth inhibition after 48 hrs; format: functional
Outline: (§1)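 Agar well diffusion: Malt Yeast Agar (C. albicans) or Czapek Yeast Extract Agar (A. niger) swabbed with 100 µL inoculum at 1×10^5 CFU/mL; 6 mm wells filled with 128 µg/50 µL compound in 5% DMSO (10% DMSO for poorly soluble ones). DMSO negative controls, fluconazole reference. 28 °C for 48 h; zone of inhibition as mean of triplicates.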

Candida albicans [2] = assay: Antifungal activity against Candida albicans MTCC 3958 after 48 hrs; format: functional; details: MTCC 3958, 48 h
Outline: (§2)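 Broth tube dilution MIC: tested at 128, 64, 32, 16 and 8 μg/mL; Yeast Malt Broth for C. albicans, Czapek Dox Broth for A. niger. Inoculum 1×10³ CFU/mL final; 5% DMSO negative control, fluconazole reference. Incubated dark on rotary shaker (180 rpm), 28 °C, 48 h (C. albicans) or 72 h (A. niger); lowest concentration preventing visible growth recorded.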

Aspergillus niger [3] = assay: Antifungal activity against Aspergillus niger MTCC 9933 assessed as zone of growth inhibition after 48 hrs; format: functional; outline: as §1
Aspergillus niger [4] = assay: Antifungal activity against Aspergillus niger MTCC 9933 after 72 hrs; format: functional; details: MTCC 9933, 72 h; outline: as §2
Erythrocyte = assay: Cytotoxicity against sheep RBC assessed as cell viability at 1 mg/ml after 24 hrs by MTT assay relative to control; format: cell-based, Ovis aries
Outline: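 Sheep blood mixed 10:3 with Alsever's solution. Plasma was removed by centrifugation, and cells were washed three times in 1X PBS and diluted to 1×10^5 cells/mL. Cells were preincubated 24 h at 37 °C, then exposed to compound for 24 h at 37 °C. MTT (5 mg/ml stock) was added for 4 h, formazan was dissolved in DMSO, and A595 was read. Control wells received 10% DMSO diluent.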

Structure (SMILES) | inhibition zone (IZ) (Candida albicans [1]) [mm] | MIC90 (Candida albicans [2]) [µg/mL] | inhibition zone (IZ) (Aspergillus niger [3]) [mm] | MIC90 (Aspergillus niger [4]) [µg/mL] | Activity (Erythrocyte)
COC(=O)CNC(=O)C(=O)c1c[nH]c2ccccc12 | 10 | 128 (≈ 492 µM) | – | – | –
O=C(O)CC[C@H](NC(=O)C(=O)c1cn(Cc2cn(Cc3ccccc3)nn2)c2ccccc12)C(=O)O | 14 | 32 (≈ 65.4 µM) | 12 | > 32 | –
O=C(O)CNC(=O)C(=O)c1cn(Cc2cn(Cc3ccccc3)nn2)c2ccccc12 | 13 | 32 (≈ 76.7 µM) | 10 | 128 (≈ 307 µM) | –
COC(=O)[C@H](Cc1ccc(O)cc1)NC(=O)C(=O)c1cn(Cc2cn(Cc3ccccc3)nn2)c2ccccc12 | 8 | 128 (≈ 238 µM) | 10 | 128 (≈ 238 µM) | –
C#CCn1cc(C(=O)C(=O)N[C@@H](CC(=O)OC)C(=O)OC)c2ccccc21 | 13 | 64 (≈ 173 µM) | – | – | –
C#CCn1cc(C(=O)C(=O)N[C@@H](Cc2ccc(O)cc2)C(=O)OC)c2ccccc21 | 11 | 64 (≈ 158 µM) | 10 | 128 (≈ 317 µM) | –
O=C(N[C@@H](Cc1ccc(OCc2cn(Cc3ccccc3)nn2)cc1)C(=O)O)C(=O)c1cn(Cc2cn(Cc3ccccc3)nn2)c2ccccc12 | 16 | 16 (≈ 23 µM) | 15 | 32 (≈ 46.1 µM) | Non-Toxic
COC(=O)[C@H](Cc1c[nH]c2ccccc12)NC(=O)C(=O)c1cn(Cc2cn(Cc3ccccc3)nn2)c2ccccc12 | 9 | 128 (≈ 228 µM) | 12 | 64 (≈ 114 µM) | –
COC(=O)C[C@H](NC(=O)C(=O)c1c[nH]c2ccccc12)C(=O)OC | 15 | 32 (≈ 96.3 µM) | 13 | 64 (≈ 193 µM) | –
C#CCn1cc(C(=O)C(=O)N[C@@H](Cc2c[nH]c3ccccc23)C(=O)OC)c2ccccc21 | 10 | 128 (≈ 299 µM) | 9 | > 128 | –
COC(=O)CC[C@H](NC(=O)C(=O)c1c[nH]c2ccccc12)C(=O)OC | – | – | 9 | > 128 | –
O=C(O)C[C@H](NC(=O)C(=O)c1cn(Cc2cn(Cc3ccccc3)nn2)c2ccccc12)C(=O)O | 15 | 32 (≈ 67.3 µM) | 13 | 64 (≈ 135 µM) | –
COC(=O)CC[C@H](NC(=O)C(=O)c1cn(Cc2cn(Cc3ccccc3)nn2)c2ccccc12)C(=O)OC | 10 | 64 (≈ 124 µM) | 11 | 64 (≈ 124 µM) | –
COC(=O)[C@H](Cc1ccc(O)cc1)NC(=O)C(=O)c1c[nH]c2ccccc12 | – | – | 9 | > 128 | –
COC(=O)[C@H](Cc1ccc(OCc2cn(Cc3ccccc3)nn2)cc1)NC(=O)C(=O)c1cn(Cc2cn(Cc3ccccc3)nn2)c2ccccc12 | – | – | 13 | 64 (≈ 90.3 µM) | –
C#CCn1cc(C(=O)C(=O)N[C@@H](CCC(=O)OC)C(=O)OC)c2ccccc21 | 9 | 128 (≈ 333 µM) | – | – | –
C#CCOc1ccc(C[C@H](NC(=O)C(=O)c2cn(CC#C)c3ccccc23)C(=O)OC)cc1 | 13 | 64 (≈ 145 µM) | 13 | 64 (≈ 145 µM) | –
O=C(N[C@@H](Cc1ccc(O)cc1)C(=O)O)C(=O)c1cn(Cc2cn(Cc3ccccc3)nn2)c2ccccc12 | 15 | 16 (≈ 30.6 µM) | 13 | > 32 | –
COC(=O)[C@H](Cc1c[nH]c2ccccc12)NC(=O)C(=O)c1c[nH]c2ccccc12 | 14 | 32 (≈ 82.2 µM) | – | – | –
COC(=O)CNC(=O)C(=O)c1cn(Cc2cn(Cc3ccccc3)nn2)c2ccccc12 | 12 | 64 (≈ 148 µM) | 11 | 64 (≈ 148 µM) | –
C#CCn1cc(C(=O)C(=O)NCC(=O)OC)c2ccccc21 | 11 | 64 (≈ 215 µM) | – | – | –
O=C(N[C@@H](Cc1c[nH]c2ccccc12)C(=O)O)C(=O)c1cn(Cc2cn(Cc3ccccc3)nn2)c2ccccc12 | 14 | 32 (≈ 58.5 µM) | 14 | > 32 | –
COC(=O)C[C@H](NC(=O)C(=O)c1cn(Cc2cn(Cc3ccccc3)nn2)c2ccccc12)C(=O)OC | 11 | 128 (≈ 254 µM) | – | – | –
OC(Cn1cncn1)(Cn1cncn1)c1ccc(F)cc1F [FLUCONAZOLE] | 19 | 16 (≈ 52.2 µM) | 18 | 8 (≈ 26.1 µM) | –
